According to publication PMC3137751 (Biochemistry, 2010):

B1: IDH1/IDH2 (Saccharomyces cerevisiae S288C) (protein)
chain 1: ATAAQAERTLPKKYGGRFTVTLIPGDGVGKEITDSVRTIFEAENIPIDWETINIKQTDHKEGVYEAVESLKRNKIGLKGLWHTPADQTGHGSLNVALRKQLDIYANVALFKSLKGVKTRIPDIDLIVIRENTEGEFSGLEHESVPGVVESLKVMTRPKTERIARFAFDFAKKYNRKSVTAVHKANIMKLGDGLFRNIITEIGQKEYPDIDVSSIIVDNASMQAVAKPHQFDVLVTPSMYGTILGNIGAALIGGPGLVAGANFGRDYAVFEPGSRHVGLDIKGQNVANPTAMILSSTLMLNHLGLNEYATRISKAVHETIAEGKHTTRDIGGSSSTTDFTNEIINKLSTM
chain 2: ATVKQPSIGRYTGKPNPSTGKYTVSFIEGDGIGPEISKSVKKIFSAANVPIEWESCDVSPIFVNGLTTIPDPAVQSITKNLVALKGPLATPIGKGHRSLNLTLRKTFGLFANVRPAKSIEGFKTTYENVDLVLIRENTEGEYSGIEHIVCPGVVQSIKLITRDASERVIRYAFEYARAIGRPRVIVVHKSTIQRLADGLFVNVAKELSKEYPDLTLETELIDNSVLKVVTNPSAYTDAVSVCPNLYGDILSDLNSGLSAGSLGLTPSANIGHKISIFEAVHGSAPDIAGQDKANPTALLLSSVMMLNHMGLTNHADQIQNAVLSTIASGPENRTGDLAGTATTSSFTEAVIKRL
B2: ^-5IDH1^D168K/IDH2 (Saccharomyces cerevisiae S288C; D179K) (protein)
chain 1: AERTLPKKYGGRFTVTLIPGDGVGKEITDSVRTIFEAENIPIDWETINIKQTDHKEGVYEAVESLKRNKIGLKGLWHTPADQTGHGSLNVALRKQLDIYANVALFKSLKGVKTRIPDIDLIVIRENTEGEFSGLEHESVPGVVESLKVMTRPKTERIARFAFKFAKKYNRKSVTAVHKANIMKLGDGLFRNIITEIGQKEYPDIDVSSIIVDNASMQAVAKPHQFDVLVTPSMYGTILGNIGAALIGGPGLVAGANFGRDYAVFEPGSRHVGLDIKGQNVANPTAMILSSTLMLNHLGLNEYATRISKAVHETIAEGKHTTRDIGGSSSTTDFTNEIINKLSTM
chain 2: ATVKQPSIGRYTGKPNPSTGKYTVSFIEGDGIGPEISKSVKKIFSAANVPIEWESCDVSPIFVNGLTTIPDPAVQSITKNLVALKGPLATPIGKGHRSLNLTLRKTFGLFANVRPAKSIEGFKTTYENVDLVLIRENTEGEYSGIEHIVCPGVVQSIKLITRDASERVIRYAFEYARAIGRPRVIVVHKSTIQRLADGLFVNVAKELSKEYPDLTLETELIDNSVLKVVTNPSAYTDAVSVCPNLYGDILSDLNSGLSAGSLGLTPSANIGHKISIFEAVHGSAPDIAGQDKANPTALLLSSVMMLNHMGLTNHADQIQNAVLSTIASGPENRTGDLAGTATTSSFTEAVIKRL
B3: wild-type IDH1/IDH2 enzyme (yeast NAD+-specific isocitrate dehydrogenase) (complex)
chain 1: ATAAQAERTLPKKYGGRFTVTLIPGDGVGKEITDSVRTIFEAENIPIDWETINIKQTDHKEGVYEAVESLKRNKIGLKGLWHTPADQTGHGSLNVALRKQLDIYANVALFKSLKGVKTRIPDIDLIVIRENTEGEFSGLEHESVPGVVESLKVMTRPKTERIARFAFDFAKKYNRKSVTAVHKANIMKLGDGLFRNIITEIGQKEYPDIDVSSIIVDNASMQAVAKPHQFDVLVTPSMYGTILGNIGAALIGGPGLVAGANFGRDYAVFEPGSRHVGLDIKGQNVANPTAMILSSTLMLNHLGLNEYATRISKAVHETIAEGKHTTRDIGGSSSTTDFTNEIINKLSTM
chain 2: ATVKQPSIGRYTGKPNPSTGKYTVSFIEGDGIGPEISKSVKKIFSAANVPIEWESCDVSPIFVNGLTTIPDPAVQSITKNLVALKGPLATPIGKGHRSLNLTLRKTFGLFANVRPAKSIEGFKTTYENVDLVLIRENTEGEYSGIEHIVCPGVVQSIKLITRDASERVIRYAFEYARAIGRPRVIVVHKSTIQRLADGLFVNVAKELSKEYPDLTLETELIDNSVLKVVTNPSAYTDAVSVCPNLYGDILSDLNSGLSAGSLGLTPSANIGHKISIFEAVHGSAPDIAGQDKANPTALLLSSVMMLNHMGLTNHADQIQNAVLSTIASGPENRTGDLAGTATTSSFTEAVIKRL
B4: IDH1^G15D/IDH2: full-length IDH1 with G15D substitution plus IDH2; stable tetramer (protein)
chain 1: ATAAQAERTLPKKYDGRFTVTLIPGDGVGKEITDSVRTIFEAENIPIDWETINIKQTDHKEGVYEAVESLKRNKIGLKGLWHTPADQTGHGSLNVALRKQLDIYANVALFKSLKGVKTRIPDIDLIVIRENTEGEFSGLEHESVPGVVESLKVMTRPKTERIARFAFDFAKKYNRKSVTAVHKANIMKLGDGLFRNIITEIGQKEYPDIDVSSIIVDNASMQAVAKPHQFDVLVTPSMYGTILGNIGAALIGGPGLVAGANFGRDYAVFEPGSRHVGLDIKGQNVANPTAMILSSTLMLNHLGLNEYATRISKAVHETIAEGKHTTRDIGGSSSTTDFTNEIINKLSTM
chain 2: ATVKQPSIGRYTGKPNPSTGKYTVSFIEGDGIGPEISKSVKKIFSAANVPIEWESCDVSPIFVNGLTTIPDPAVQSITKNLVALKGPLATPIGKGHRSLNLTLRKTFGLFANVRPAKSIEGFKTTYENVDLVLIRENTEGEYSGIEHIVCPGVVQSIKLITRDASERVIRYAFEYARAIGRPRVIVVHKSTIQRLADGLFVNVAKELSKEYPDLTLETELIDNSVLKVVTNPSAYTDAVSVCPNLYGDILSDLNSGLSAGSLGLTPSANIGHKISIFEAVHGSAPDIAGQDKANPTALLLSSVMMLNHMGLTNHADQIQNAVLSTIASGPENRTGDLAGTATTSSFTEAVIKRL
modifications: left off: histidine tag, C-terminal, kept
B5: ^-5IDH1^G15D/IDH2: truncated -5 IDH1 with G15D replacement plus IDH2; tetrameric (protein)
chain 1: AERTLPKKYDGRFTVTLIPGDGVGKEITDSVRTIFEAENIPIDWETINIKQTDHKEGVYEAVESLKRNKIGLKGLWHTPADQTGHGSLNVALRKQLDIYANVALFKSLKGVKTRIPDIDLIVIRENTEGEFSGLEHESVPGVVESLKVMTRPKTERIARFAFDFAKKYNRKSVTAVHKANIMKLGDGLFRNIITEIGQKEYPDIDVSSIIVDNASMQAVAKPHQFDVLVTPSMYGTILGNIGAALIGGPGLVAGANFGRDYAVFEPGSRHVGLDIKGQNVANPTAMILSSTLMLNHLGLNEYATRISKAVHETIAEGKHTTRDIGGSSSTTDFTNEIINKLSTM
chain 2: ATVKQPSIGRYTGKPNPSTGKYTVSFIEGDGIGPEISKSVKKIFSAANVPIEWESCDVSPIFVNGLTTIPDPAVQSITKNLVALKGPLATPIGKGHRSLNLTLRKTFGLFANVRPAKSIEGFKTTYENVDLVLIRENTEGEYSGIEHIVCPGVVQSIKLITRDASERVIRYAFEYARAIGRPRVIVVHKSTIQRLADGLFVNVAKELSKEYPDLTLETELIDNSVLKVVTNPSAYTDAVSVCPNLYGDILSDLNSGLSAGSLGLTPSANIGHKISIFEAVHGSAPDIAGQDKANPTALLLSSVMMLNHMGLTNHADQIQNAVLSTIASGPENRTGDLAGTATTSSFTEAVIKRL
modifications: left off: histidine tag, C-terminal, kept
B6: ^-5IDH1^D168K/IDH2: truncated -5 IDH1 with D168K replacement plus IDH2; tetrameric (protein)
chain 1: AERTLPKKYGGRFTVTLIPGDGVGKEITDSVRTIFEAENIPIDWETINIKQTDHKEGVYEAVESLKRNKIGLKGLWHTPADQTGHGSLNVALRKQLDIYANVALFKSLKGVKTRIPDIDLIVIRENTEGEFSGLEHESVPGVVESLKVMTRPKTERIARFAFKFAKKYNRKSVTAVHKANIMKLGDGLFRNIITEIGQKEYPDIDVSSIIVDNASMQAVAKPHQFDVLVTPSMYGTILGNIGAALIGGPGLVAGANFGRDYAVFEPGSRHVGLDIKGQNVANPTAMILSSTLMLNHLGLNEYATRISKAVHETIAEGKHTTRDIGGSSSTTDFTNEIINKLSTM
chain 2: ATVKQPSIGRYTGKPNPSTGKYTVSFIEGDGIGPEISKSVKKIFSAANVPIEWESCDVSPIFVNGLTTIPDPAVQSITKNLVALKGPLATPIGKGHRSLNLTLRKTFGLFANVRPAKSIEGFKTTYENVDLVLIRENTEGEYSGIEHIVCPGVVQSIKLITRDASERVIRYAFEYARAIGRPRVIVVHKSTIQRLADGLFVNVAKELSKEYPDLTLETELIDNSVLKVVTNPSAYTDAVSVCPNLYGDILSDLNSGLSAGSLGLTPSANIGHKISIFEAVHGSAPDIAGQDKANPTALLLSSVMMLNHMGLTNHADQIQNAVLSTIASGPENRTGDLAGTATTSSFTEAVIKRL
modifications: left off: histidine tag, C-terminal, kept
B7: ^-5IDH1/IDH2: IDH with five residues truncated from the amino terminus of IDH1; octameric (protein)
chain 1: AERTLPKKYGGRFTVTLIPGDGVGKEITDSVRTIFEAENIPIDWETINIKQTDHKEGVYEAVESLKRNKIGLKGLWHTPADQTGHGSLNVALRKQLDIYANVALFKSLKGVKTRIPDIDLIVIRENTEGEFSGLEHESVPGVVESLKVMTRPKTERIARFAFDFAKKYNRKSVTAVHKANIMKLGDGLFRNIITEIGQKEYPDIDVSSIIVDNASMQAVAKPHQFDVLVTPSMYGTILGNIGAALIGGPGLVAGANFGRDYAVFEPGSRHVGLDIKGQNVANPTAMILSSTLMLNHLGLNEYATRISKAVHETIAEGKHTTRDIGGSSSTTDFTNEIINKLSTM
chain 2: ATVKQPSIGRYTGKPNPSTGKYTVSFIEGDGIGPEISKSVKKIFSAANVPIEWESCDVSPIFVNGLTTIPDPAVQSITKNLVALKGPLATPIGKGHRSLNLTLRKTFGLFANVRPAKSIEGFKTTYENVDLVLIRENTEGEYSGIEHIVCPGVVQSIKLITRDASERVIRYAFEYARAIGRPRVIVVHKSTIQRLADGLFVNVAKELSKEYPDLTLETELIDNSVLKVVTNPSAYTDAVSVCPNLYGDILSDLNSGLSAGSLGLTPSANIGHKISIFEAVHGSAPDIAGQDKANPTALLLSSVMMLNHMGLTNHADQIQNAVLSTIASGPENRTGDLAGTATTSSFTEAVIKRL
modifications: left off: histidine tag, C-terminal, kept

Tests used:
[1] = substrate: O=C(O)C[C@H](C(=O)O)[C@@H](O)C(=O)O; test: Apparent S0.5 for isocitrate; assay type: biochemical; conditions: pH 7.4; 24.0 °C
AUC = biological target: the molecule itself; test: AUC
[2] = system: Yeast NAD+-specific isocitrate dehydrogenase (IDH); test: Kinetic analyses: isocitrate saturation velocity curves of purified IDH enzymes; assay type: biochemical; conditions: for Hill coef. with respect to isocitrate, − AMP: absence of AMP; for Vmax (apparent), + AMP: isocitrate velocity saturation curve; for Vmax (apparent), + AMP / Hill coef. with respect to isocitrate, + AMP: presence of 100 μM AMP
Outline: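 His-tagged IDH purified by Ni2+-NTA, stored at −20 °C in elution buffer with 20% glycerol, quantified by A280. Assays at 24 °C used 40 mM Tris-HCl pH 7.4, 4 mM MgCl2 and 0.5 mM NAD+. D-isocitrate was varied 0–5 mM, with or without 100 μM AMP, and NADH formation was followed. Apparent S0.5 and Hill coefficients came from saturation curves, Vmax as maximum velocity per mg, over two independent experiments.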

Row | Molecule | K0.5 [1] | stoichiometry N (AUC) | Hill coef. with respect to isocitrate, − AMP [2] | Vmax (apparent), + AMP [2] | Hill coef. with respect to isocitrate, + AMP [2] | reduction in apparent Vmax relative to IDH1/IDH2 (wild-type) ([2]; relative to IDH1/IDH2) | reduction in apparent Vmax relative to ^-5IDH1/IDH2 [2]
1 | B1 | 0.53/0.10 (±0.10/0) mM | – | – | – | – | – | –
2 | B2 | 0.61/0.13 (±0.13/0.04) mM | – | – | – | – | – | –
3 | B3 | – | 8 | – | – | – | – | –
4 | B4 | – | – | 2.3 | 21.9 units/mg | 2.0 | ~ 38% | –
5 | B5 | – | – | 2.2 | 15.4 units/mg | 2.0 | – | ~ 50%
6 | B6 | – | – | 2.2 | 15.3 units/mg | 2.0 | – | ~ 50%
7 | B7 | – | – | 3.1 | 30.3 units/mg | 3.5 | – | –
